Assay results reported in paper PMC6648849 (ACS Omega, 2019).

Key:
HepG2 cells [1] = assay: cellular uptake by CLSM in HepG2 cells; type: cell-based, human; conditions: 10 μM, 6 h, 37 °C, 5% CO2; CLSM fluorescence imaging
Summary of the method: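 HepG2 cells seeded on glass-bottom dishes at 2.0 × 10^4 cells/well, grown ~24 h, then transduced with BacMam tubulin–GFP for 24 h at 37 °C, 5% CO2. Incubated with 10 μM test compound in medium, PBS-washed, and nuclei stained with 5 μg/mL Hoechst 33342 for 10 min. Confocal imaging: compound ex 550/em 574 nm, GFP ex 489/em 510 nm.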

HepG2 cells [2] = assay: cell viability assay; type: cell-based, human; conditions: 0–20 μM, 37 °C, 5% CO2, WST (Cell Counting Kit-8), absorbance at 450 nm
Summary of the method: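 HepG2 cells plated at 1.0 × 10^4 cells/well and grown 24 h at 37 °C, 5% CO2. Medium replaced with 0–20 μM test compound for 24 or 72 h. Then fresh medium plus Cell Counting Kit-8 (WST) reagent, 4 h incubation, and absorbance read at 450 nm. Viability (%) is relative to untreated control cells set as 100%.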

MTs [3] = assay: depolymerization/polymerization of MTs in living HepG2 cells; type: cell-based, human; conditions: 10 μM colchicine coincubated with 10 μM TP–TMR, 6 h, 37 °C
Summary of the method: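 HepG2 cells expressing BacMam-delivered tubulin–GFP were coincubated with 10 μM test compound and 10 μM colchicine for 6 h at 37 °C under 5% CO2. Nuclei stained with Hoechst 33342 after a PBS wash. Compound and tubulin–GFP signals imaged by confocal microscopy to assess colocalization of compound fluorescence with microtubule fibres.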

[4] = cited from earlier work
MTs [5] = conditions: cited from earlier work

5(6)-carboxytetramethylrhodamine [TMR–COOH]
cellular uptake into HepG2 cells (HepG2 cells [1]): not observed

COc1cc2c(c(OC)c1OC)-c1ccc(OC)c(=O)cc1[C@@H](NC(C)=O)CC2 [colchicine]
cytotoxicity against HepG2 cells, 24 h (HepG2 cells [2]): clear cytotoxicity in a concentration-dependent manner | effect on polymerization of MTs in HepG2 cells (MTs [3]): polymerization of MTs was inhibited

CC(=O)O[C@H]1C(=O)[C@@]2(C)[C@H]([C@H](OC(=O)c3ccccc3)[C@]3(O)C[C@H](OC(=O)[C@H](O)[C@@H](NC(=O)c4ccccc4)c4ccccc4)C(C)=C1C3(C)C)[C@]1(OC(C)=O)CO[C@@H]1C[C@@H]2O [taxol]
cytotoxicity against HepG2 cells, 24 h (HepG2 cells [2]): clear cytotoxicity in a concentration-dependent manner

CGGGKKHVPGGGSVQIVYKPVDL [TP]
water solubility [4]: high water solubility at millimolar concentrations | effect of binding on polymerization/depolymerization of MTs in vitro (MTs [5]): does not inhibit
